Laboratory results: ChEMBL document CHEMBL1130758, “alpha-substituted quisqualic acid analogs: new metabotropic glutamate receptor group II selective antagonists” (Bioorg Med Chem Lett, 1998)

Columns and labels:
[1] = target: T1, Glutamate receptor ionotropic, kainate (Rattus norvegicus) (UniProt P22756+Q01812+P42260+P42264+Q63273); assay: Antagonistic activity against Ionotropic glutamate receptor kainate was determined by the percentage of 45 [Ca2+] influx in cerebellar neurons at the concentration 100 uM; format: functional
Method in brief: (§1)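 Rat cerebellar neurons (7-day-old pups, 8-9 days in culture) were given 45CaCl2 (1 µCi/mL) in Locke's buffer with 1 mM Mg2+, 50 µM kainate and 1 µM MK-801, for 15 min at room temperature. After three ice-cold washes and dissolution in 0.5 M NaOH, radioactivity and protein were measured. Results are % of net kainate-alone influx, mean ± S.E.M., n=6 from two preparations.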

[2] = target: T1, Glutamate receptor ionotropic, kainate (Rattus norvegicus); assay: Antagonistic activity against Ionotropic glutamate receptor kainate was determined by the percentage of 45 [Ca2+] influx in cerebellar neurons at the concentration 1 mM; format: functional; method in brief: as §1
[3] = target: T2, Glutamate receptor ionotropic, AMPA (Rattus norvegicus) (UniProt P19491+P19492+P19493+P19490); assay: Antagonistic activity against Ionotropic glutamate receptor AMPA was determined by the percentage of 45 [Ca2+] influx in cerebellar neurons at the concentration 1 mM; format: functional
Method in brief: (§2)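 Cerebellar neurons cultured from 7-day-old rats (used at 8-9 days) had 45Ca2+ influx (1 µCi/mL) measured over 15 min at room temperature in Locke's buffer with 1 mM Mg2+, 30 µM AMPA, 10 µM cyclothiazide and 1 µM MK-801. Cells were washed three times ice-cold, dissolved in NaOH and counted, normalized to protein. Results are % of net AMPA-alone influx, mean ± S.E.M., six measurements from two preparations.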

[4] = target: T2, Glutamate receptor ionotropic, AMPA (Rattus norvegicus); assay: Antagonistic activity against Ionotropic glutamate receptor AMPA was determined by the percentage of 45 [Ca2+] influx in cerebellar neurons at the concentration 100 uM; format: functional; method in brief: as §2
[5] = target: Metabotropic glutamate receptor 6 (Rattus norvegicus, UniProt P35349); assay: Antagonistic activity against rat (mGluR) metabotropic glutamate receptor 6 stably expressed in chinese hamster ovary (CHO) cells; format: functional, cell-based
[6] = target: Metabotropic glutamate receptor 4 (Rattus norvegicus, UniProt P31423); assay: Antagonistic activity against rat (mGluR) metabotropic glutamate receptor 4a stably expressed in chinese hamster ovary (CHO) cells; format: functional, cell-based
[7] = target: Metabotropic glutamate receptor 1 (Rattus norvegicus, UniProt P23385); assay: Antagonistic activity against rat (mGluR) metabotropic glutamate receptor 1a stably expressed in chinese hamster ovary (CHO) cells; format: functional, cell-based
Method in brief: (§3)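 CHO cells expressing the receptor were labelled overnight with myo-[3H]inositol in glutamine-free medium. They were then exposed to compounds for 30 min at 37 °C in Locke's buffer (HEPES, pH 7.4) with 20 mM LiCl. Inositol phosphates were extracted for 10 min with 0.1 M HCl and separated by anion-exchange chromatography.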

[8] = target: Metabotropic glutamate receptor 5 (Rattus norvegicus, UniProt P31424); assay: Antagonistic activity against rat (mGluR) metabotropic glutamate receptor 5a stably expressed in chinese hamster ovary (CHO) cells; format: functional, cell-based; method in brief: as §3
[9] = target: T3, Glutamate NMDA receptor (Rattus norvegicus) (UniProt P35439+Q00959+Q00960+Q00961+Q62645+Q8VHN2+Q9R1M7); assay: Antagonistic activity against NMDA ionotropic glutamate receptor was determined by the percentage of 45 [Ca2+] influx in cerebellar neurons at the concentration 100 uM; format: functional
Method in brief: (§4)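 Rat cerebellar neurons (7-day-old pups, 8-9 days in culture) were incubated for 15 min at room temperature in Mg2+-free Locke's buffer with 1 µCi/mL 45CaCl2, 100 µM NMDA, 1 µM glycine and 10 µM NBQX. Cells were washed three times with ice-cold buffer and dissolved in 0.5 M NaOH to count radioactivity and protein. Results are % of net agonist-alone influx, mean ± S.E.M. of six measurements from two culture preparations.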

[10] = target: T3, Glutamate NMDA receptor (Rattus norvegicus); assay: Antagonistic activity against NMDA ionotropic glutamate receptor was determined by the percentage of 45 [Ca2+] influx in cerebellar neurons at the concentration 1 mM; format: functional; method in brief: as §4

Sequence of Metabotropic glutamate receptor 6 (P35349 whole entry): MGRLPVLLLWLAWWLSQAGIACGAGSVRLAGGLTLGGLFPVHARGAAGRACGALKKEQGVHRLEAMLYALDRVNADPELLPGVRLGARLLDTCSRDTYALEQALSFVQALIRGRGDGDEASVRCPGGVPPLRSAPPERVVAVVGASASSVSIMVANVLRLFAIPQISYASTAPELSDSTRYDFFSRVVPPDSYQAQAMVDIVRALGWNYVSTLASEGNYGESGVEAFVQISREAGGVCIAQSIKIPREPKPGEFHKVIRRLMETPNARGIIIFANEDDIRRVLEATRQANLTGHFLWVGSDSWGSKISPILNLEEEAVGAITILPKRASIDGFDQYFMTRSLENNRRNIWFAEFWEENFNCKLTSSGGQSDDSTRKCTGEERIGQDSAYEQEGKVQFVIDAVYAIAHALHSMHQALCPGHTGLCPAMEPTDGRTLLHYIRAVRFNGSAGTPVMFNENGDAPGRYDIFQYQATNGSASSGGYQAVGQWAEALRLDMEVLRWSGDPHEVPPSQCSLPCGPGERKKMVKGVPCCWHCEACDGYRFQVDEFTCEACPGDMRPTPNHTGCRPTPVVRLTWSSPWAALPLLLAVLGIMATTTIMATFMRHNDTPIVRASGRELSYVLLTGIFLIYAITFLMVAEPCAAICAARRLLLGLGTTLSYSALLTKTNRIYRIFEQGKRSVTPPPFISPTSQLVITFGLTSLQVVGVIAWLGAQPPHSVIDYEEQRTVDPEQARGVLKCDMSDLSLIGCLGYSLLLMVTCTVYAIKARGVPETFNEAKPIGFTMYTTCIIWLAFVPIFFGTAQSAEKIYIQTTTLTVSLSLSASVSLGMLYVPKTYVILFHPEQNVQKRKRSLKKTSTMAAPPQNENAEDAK
Sequence of Metabotropic glutamate receptor 4 (P31423 whole entry): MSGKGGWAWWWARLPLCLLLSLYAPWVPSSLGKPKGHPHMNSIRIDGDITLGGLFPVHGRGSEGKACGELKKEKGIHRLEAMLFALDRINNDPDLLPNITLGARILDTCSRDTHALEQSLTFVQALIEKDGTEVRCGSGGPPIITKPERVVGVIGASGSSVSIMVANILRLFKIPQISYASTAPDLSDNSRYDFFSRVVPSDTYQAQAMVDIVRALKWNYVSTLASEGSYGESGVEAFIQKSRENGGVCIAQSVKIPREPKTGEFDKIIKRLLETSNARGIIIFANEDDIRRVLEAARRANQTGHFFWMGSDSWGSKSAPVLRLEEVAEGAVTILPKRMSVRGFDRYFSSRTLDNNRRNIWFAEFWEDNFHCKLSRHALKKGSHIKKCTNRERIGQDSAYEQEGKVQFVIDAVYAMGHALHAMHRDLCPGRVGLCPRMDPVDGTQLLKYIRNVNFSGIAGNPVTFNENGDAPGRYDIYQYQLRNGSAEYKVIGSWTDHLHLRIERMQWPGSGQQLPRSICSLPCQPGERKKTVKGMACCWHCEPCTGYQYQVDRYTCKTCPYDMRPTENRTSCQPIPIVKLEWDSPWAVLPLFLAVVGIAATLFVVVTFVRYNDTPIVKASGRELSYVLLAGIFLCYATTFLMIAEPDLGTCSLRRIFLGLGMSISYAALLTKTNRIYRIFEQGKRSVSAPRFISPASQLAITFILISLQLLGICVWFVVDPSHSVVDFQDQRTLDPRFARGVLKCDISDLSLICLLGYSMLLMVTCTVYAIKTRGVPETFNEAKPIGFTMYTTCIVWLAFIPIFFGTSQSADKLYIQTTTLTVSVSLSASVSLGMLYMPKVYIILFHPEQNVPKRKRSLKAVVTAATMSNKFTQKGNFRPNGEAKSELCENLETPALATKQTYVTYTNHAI
Sequence of Metabotropic glutamate receptor 1 (P23385 whole entry): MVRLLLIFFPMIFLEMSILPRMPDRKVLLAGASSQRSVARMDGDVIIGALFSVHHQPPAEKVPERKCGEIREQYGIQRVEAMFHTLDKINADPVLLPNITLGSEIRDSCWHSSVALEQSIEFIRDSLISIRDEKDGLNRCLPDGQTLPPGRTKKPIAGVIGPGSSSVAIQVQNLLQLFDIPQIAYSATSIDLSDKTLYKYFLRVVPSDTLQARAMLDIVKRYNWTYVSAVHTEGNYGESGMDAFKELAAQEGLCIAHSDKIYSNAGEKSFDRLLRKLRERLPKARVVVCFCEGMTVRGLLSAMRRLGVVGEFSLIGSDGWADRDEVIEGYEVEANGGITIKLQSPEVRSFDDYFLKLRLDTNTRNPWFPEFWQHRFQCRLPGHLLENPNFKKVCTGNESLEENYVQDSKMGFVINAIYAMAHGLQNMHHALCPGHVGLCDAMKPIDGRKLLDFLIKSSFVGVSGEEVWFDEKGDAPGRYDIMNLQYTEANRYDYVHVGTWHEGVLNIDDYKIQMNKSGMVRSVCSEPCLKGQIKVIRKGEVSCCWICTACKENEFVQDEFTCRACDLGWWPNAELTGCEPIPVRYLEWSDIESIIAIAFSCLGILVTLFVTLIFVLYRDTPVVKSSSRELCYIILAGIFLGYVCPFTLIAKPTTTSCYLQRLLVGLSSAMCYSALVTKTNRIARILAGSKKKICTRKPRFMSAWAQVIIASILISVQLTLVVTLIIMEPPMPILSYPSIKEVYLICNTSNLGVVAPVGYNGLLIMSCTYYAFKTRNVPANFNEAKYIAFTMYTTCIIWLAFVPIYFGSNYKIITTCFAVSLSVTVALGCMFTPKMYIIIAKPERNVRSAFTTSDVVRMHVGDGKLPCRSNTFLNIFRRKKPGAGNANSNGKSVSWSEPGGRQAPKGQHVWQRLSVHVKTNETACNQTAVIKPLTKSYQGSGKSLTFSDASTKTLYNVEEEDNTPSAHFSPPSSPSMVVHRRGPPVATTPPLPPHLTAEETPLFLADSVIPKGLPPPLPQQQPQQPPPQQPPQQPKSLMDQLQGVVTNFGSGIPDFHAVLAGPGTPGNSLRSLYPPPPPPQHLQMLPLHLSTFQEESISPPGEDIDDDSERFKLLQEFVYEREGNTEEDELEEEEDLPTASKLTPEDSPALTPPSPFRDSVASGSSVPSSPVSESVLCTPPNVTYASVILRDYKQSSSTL
Sequence of Metabotropic glutamate receptor 5 (P31424 whole entry): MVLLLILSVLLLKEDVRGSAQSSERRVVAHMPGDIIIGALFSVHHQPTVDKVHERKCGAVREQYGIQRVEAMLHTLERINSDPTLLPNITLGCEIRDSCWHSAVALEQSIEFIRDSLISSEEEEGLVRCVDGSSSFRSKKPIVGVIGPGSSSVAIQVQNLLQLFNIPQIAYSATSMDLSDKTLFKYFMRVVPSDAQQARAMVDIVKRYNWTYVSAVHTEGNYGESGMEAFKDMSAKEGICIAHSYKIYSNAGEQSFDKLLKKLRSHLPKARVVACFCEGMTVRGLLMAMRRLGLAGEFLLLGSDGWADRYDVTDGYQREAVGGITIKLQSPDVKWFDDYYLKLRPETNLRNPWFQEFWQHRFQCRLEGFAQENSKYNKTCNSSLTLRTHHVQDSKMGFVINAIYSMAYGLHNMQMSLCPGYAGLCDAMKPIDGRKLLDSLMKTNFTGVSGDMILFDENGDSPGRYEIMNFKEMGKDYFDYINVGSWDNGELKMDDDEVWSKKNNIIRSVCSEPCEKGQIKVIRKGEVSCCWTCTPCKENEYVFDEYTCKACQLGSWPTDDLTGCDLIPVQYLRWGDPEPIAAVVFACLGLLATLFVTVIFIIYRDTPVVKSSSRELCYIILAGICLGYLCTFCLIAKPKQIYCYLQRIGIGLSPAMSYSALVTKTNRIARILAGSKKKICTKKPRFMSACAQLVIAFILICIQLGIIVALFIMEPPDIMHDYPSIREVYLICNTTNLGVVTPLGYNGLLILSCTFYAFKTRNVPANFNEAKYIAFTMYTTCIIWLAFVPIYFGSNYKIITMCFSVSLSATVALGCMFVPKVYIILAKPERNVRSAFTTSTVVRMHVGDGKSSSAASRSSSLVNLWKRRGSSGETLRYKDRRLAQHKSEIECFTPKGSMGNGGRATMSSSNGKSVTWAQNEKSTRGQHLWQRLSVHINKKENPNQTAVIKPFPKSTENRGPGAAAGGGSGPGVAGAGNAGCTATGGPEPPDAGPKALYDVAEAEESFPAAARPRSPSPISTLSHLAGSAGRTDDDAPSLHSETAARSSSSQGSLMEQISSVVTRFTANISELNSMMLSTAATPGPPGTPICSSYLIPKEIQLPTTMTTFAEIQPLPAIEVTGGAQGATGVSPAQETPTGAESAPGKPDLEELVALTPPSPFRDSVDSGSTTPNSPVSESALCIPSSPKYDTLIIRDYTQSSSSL

KA effect [1] [%] | KA effect [2] [%] | AMPA effect [3] [%] | AMPA effect [4] [%] | EC50 [5] [µM] | EC50 [6] [µM] | EC50 [7] [µM] | EC50 [8] [µM] | NMDA effect [9] [%] | NMDA effect [10] [%] | SMILES
71 | 75 | 89 | 98 | > 1000 | > 1000 | ~500 | ~1000 | 105 | 30 | C[C@](N)(Cn1oc(=O)[nH]c1=O)C(=O)O
97 | 105 | 103 | 113 | > 1000 | > 1000 | ~300 | ~300 | 84 | 52 | N[C@@](Cc1ccccc1)(Cn1oc(=O)[nH]c1=O)C(=O)O
